High-throughput results as filed in PubChem BioAssay.
A selection: hits, their analogues and other compounds. The true share with any hit is near 3.3%.
PRMT1 inh: PRMT1 (human) inhibition, primary screen. Q99873. recombinant PRMT1, activity-based probe fluorescence polarization. inhibition, % at 2.79 µM. 1.3% of 370,000 active. AID 652257;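 active = inhibition above about 21% made by adding two undisclosed values, limit read from the data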
Target sequence (Q99873 whole entry, looked up): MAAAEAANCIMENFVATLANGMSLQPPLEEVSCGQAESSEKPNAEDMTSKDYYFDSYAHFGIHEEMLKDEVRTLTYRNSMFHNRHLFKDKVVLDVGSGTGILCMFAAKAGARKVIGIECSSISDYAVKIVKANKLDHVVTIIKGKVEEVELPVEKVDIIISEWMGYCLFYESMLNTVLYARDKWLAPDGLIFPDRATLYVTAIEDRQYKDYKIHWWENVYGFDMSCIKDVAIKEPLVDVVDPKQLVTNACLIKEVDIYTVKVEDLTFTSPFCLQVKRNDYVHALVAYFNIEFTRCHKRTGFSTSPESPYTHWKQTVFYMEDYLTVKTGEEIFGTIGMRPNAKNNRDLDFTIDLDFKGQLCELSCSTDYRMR
ABHD4 inh: inhibitors of mouse ABHD4; Q8VD66; purified mABHD4, FP-Rh probe fluorescence polarization; inhibition, % at 8.92 µM; 0.54% of 370,000 active; AID 720543;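 active = inhibition exceeding the mean over every tested compound plus 3 SD, cut at about 30% in these data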;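 note: 0% = plate median of compound wells and 100% = S159A mutant with DMSO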
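System: mouse ABHD4 enzyme, wild type / Medium: HEPES pH 7.0, NaCl, Pluronic buffer / Reagent: FP-Rh activity-based fluorescent probe / Control set: S159A mutant high control, sample median low control / Detection: fluorescence polarization with parallel and perpendicular emission, 525/598 nm / Schedule: 45 min + 60 min at 25 °C / Compound dosing: 8.92 µM, single dose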
TCR-CD3 inh: blocks the human TCR-CD3 interaction; TAMRA-labeled TCR probe fluorescence, biochemical; inhibition, % at 9.4 µM; 0.37% of 360,000 active; in the data active = inhibition above about 19%;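 note: recombinant mutant TCR 2C K166C tagged with TAMRA read by polarization; 0% = receptor in buffer alone and 100% = receptor with positive control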
rCAG RNA binder: r(CAG) repeat RNA binding. TO-PRO-1 dye displacement fluorescence. 1.3% of 370,000 active. AID 651821. inhibition, % at 3 µM;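 active = inhibition above the plate cutoff, the mean of all test compounds on that plate plus 3 SD, cut at about 35% in these data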;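 note: 0% = DMSO alone and 100% = 100 µM mitoxantrone as full dye displacement; higher means more dye released from RNA so lower well fluorescence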
SIAE inh: inhibitors of human sialic acid acetylesterase SIAE; Q9HAT2; SIAE FP-Rh probe binding, fluorescence polarization; inhibition, % at 9.66 µM; 0.69% of 370,000 active;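 active = inhibition above a cutoff: mean of compounds within the control limits plus 3 SD of those, cut at about 17% in these data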;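 note: 0% = plate median of compound wells and 100% = probe without SIAE protein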
PRMT1 confirm: PRMT1 (human) inhibition, FP confirmation. inhibition, % at 2.79 µM. 42% of 3,300 active. shares compounds with PRMT1 inh. recombinant His-PRMT1, activity-based probe fluorescence polarization;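 active = mean inhibition across replicates above the hit cutoff derived for the earlier primary screen, cut at about 22% in these data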
Starred values were filed as active, the others as inactive; . = not tested or not shown.

SMILES	PRMT1 inh	ABHD4 inh	TCR-CD3 inh	rCAG RNA binder	SIAE inh	PRMT1 confirm
COC(=O)c1cccc(N2C(=O)C[C@](Sc3ccc(OC)cc3)(C(=O)N3CCOCC3)[C@H]2c2ccc(OC)cc2)c1	0	-16	.	8	3	.
CC1(C)CC(=O)C2=C(C1)OC(N)=C(C#N)C21CCN(Cc2ccccc2)CC1	18	-3	0	-9	-5	.
COc1ccccc1C(=O)NNC(=O)c1ccccc1	3	-6	5	-2	-5	.
COc1ccc(S[C@]2(C(=O)N3CCN(C(C)=O)CC3)CC(=O)N(S(=O)(=O)c3ccc(F)cc3)[C@@H]2c2ccc(OC)cc2)cc1	43*	11	.	9	9	37*
Cc1ccc(NC(=O)c2cc(N3C(=O)C=CC3=O)ccc2N2CCOCC2)cc1Cl	90*	4	2	14	-18	103*
S=c1[nH]nc(COc2ccccc2)n1/N=C/C=C/c1ccco1	33*	15	3	21	8	1
Cc1ccc(NCCc2ccc(C)nc2)cc1	-2	-1	2	0	-1	.
CC1(c2nnnn2Cc2ccccc2)CCCCC(=O)N1Cc1cccs1 (stereo unspecified)	2	4	.	0	7	.
Cc1nc(N2CCN(C(=O)C3CCCCC3)CC2)c2c3c(sc2n1)CCCC3	2	5	.	.	4	.
CN1c2ccsc2C(O)=C(C(=S)Nc2ccc(F)c(Cl)c2)S1(=O)=O	30*	-17	-4	67*	-3	21
O=[N+]([O-])c1cccc(C(=S)N2CCN(c3ccccc3)CC2)c1	35*	16	9	0	16	7
O=C(CSC1=NCCS1)Nc1nc2c(s1)CCCC2	26*	-7	3	9	5	32*
CCSc1nnc(N2C(=O)C(O)=C(C(=O)c3ccco3)C2c2cccc(OC)c2)s1 (stereo unspecified)	31*	-10	-3	26	-5	17
COc1ccc(-c2nnn3c2Cn2c4ccccc4c(=O)n2[C@@H](C)C3)cc1	-1	-4	.	6	2	.
NS(=O)(=O)c1ccc(NC(=O)CSc2nc3ccccc3c(=O)n2-c2ccc(Br)cc2)cc1	3	-34	.	23	-22	.
O=C(O)Cc1sc(-c2ccccc2Cl)nc1-c1ccccc1	1	3	0	17	1	.
CC1=C(C(=O)Nc2ccccc2)C2(CCCCC2)C(C#N)=C(S)N1	26*	5	3	17	-9	25*
Cc1nc2c([nH]1)C1(CCN(Cc3ccccc3)CC1)C(C#N)=C(N)O2	42*	4	14	-27	-3	2
O=C(NC(=S)NC1CCSC1=O)c1ccc([N+](=O)[O-])cc1 (stereo unspecified)	10	2	3	2	7	.
COc1cc(C(c2nnnn2C(C)(C)C)N2CCN(c3nc4ccccc4s3)CC2)ccc1O (stereo unspecified)	44*	1	1	-1	-4	31*
Cc1noc(NS(=O)(=O)c2ccc(NC(=O)C(F)(F)F)cc2)c1C	0	3	3	-2	-2	.
Nc1cccn2c(-c3ccc(Cl)cc3)cnc12	42*	18	2	6	2	-1
N#Cc1cccc(NC(=O)OC2CC3CC2[C@H]2CCCCN2C3)c1 (stereo partly specified)	-4	1	.	6	-1	.
CCCOC(=O)c1c(NC(=O)C2C3C=CC(C3)C2C(=O)O)sc2c1CCC(C)C2 (stereo unspecified)	52*	7	-7	15	3	4
Nc1ccccc1SCc1ccccc1Cl	14	-1	-12	0	-2	.
SMILES	PRMT1 inh	ABHD4 inh	TCR-CD3 inh	rCAG RNA binder	SIAE inh	PRMT1 confirm
CC(C)[C@H](N)C(=O)N1CCC[C@@H]1C(=O)N1CCC2CCN(S(=O)(=O)c3ccccc3)CC21 (stereo partly specified)	4	2	.	2	-4	.
Cc1cc(C)nc(Sc2nc(Cl)nc(N(c3ccccc3)c3ccccc3)n2)n1	59*	-16	-6	-4	2	10
COc1ccc2nc3ccccc3[n+]([O-])c2c1	37*	1	1	-20	0	27*
O=C(Nc1ccc(OC(F)F)c(Cl)c1)Nc1ccc2c(c1)OCO2	1	5	2	7	3	.
O=C1CSC(c2ccco2)N1 (stereo unspecified)	0	3	1	2	4	.
O=C(O)/C(=C/c1ccco1)NC(=O)c1ccc(Br)o1	29*	20	-1	2	6	4
S=c1nc(C23CC4CC(CC(C4)C2)C3)[nH][nH]1	34*	1	-3	1	-1	9
COc1cccc(NC(=O)CSC(N)=O)c1	63*	2	2	-2	1	87*
Cc1cc(C)c(C)c(S(=O)(=O)N2C(=S)NC(=O)C2C(C)C)c1C (stereo unspecified)	28*	-5	5	29	0	6
COC(=O)/C(C#N)=C/c1c(N2CCN(c3ccccc3)CC2)nc2c(C)cccn2c1=O	26*	-7	3	6	-8	-6
COc1ccc2c(c1C(=O)/C=C/c1ccccc1)OC(C)(C)C=C2	7	-8	.	.	-3	.
CC1Cc2cc(S(=O)(=O)NCc3ccccc3)ccc2N1C(=O)C1CC1 (stereo unspecified)	47*	-11	-5	-2	-5	3
C[C@@H]1/C=C/CC(=O)N[C@H](c2cccc(Br)c2)[C@H](C)/C=C/CC(=O)N[C@@H]1c1cccc(Br)c1	0	-20	.	8	-8	.
CC(=O)c1ccc(OC(=O)CCc2ccccc2)cc1	-2	-3	1	-6	3	.
Cc1ccc(N2C(=O)c3cccc4c(N)ccc(c34)C2=O)c2cccnc12	94*	4	13	-251	-38	119*
COc1cccc(CNc2nc3cc(-c4ccccc4C)sc3c(=O)n2C)c1	0	-46	0	7	-31	.
c1ccc(CN2CCN(C3=Nc4cccc5cccc3c45)CC2)cc1	-1	6	0	-10	-4	.
c1ccc2c(c1)Nc1nccnc1S2	49*	7	6	6	6	47*
CCn1c(C)cs/c1=N\S(=O)(=O)c1ccccc1	-1	1	1	-3	4	.
COc1ccc(N2C(=O)C3CC(C)=C(C)CC3C2=O)c(OC)c1 (stereo unspecified)	3	-6	1	0	6	.
COC(=O)[C@]12C[C@H](CC(=O)NCc3cccc(C(F)(F)F)c3)C(=O)N(Cc3cccc4ccccc34)C1=C[C@H](COCc1ccccc1)O[C@@H]2C	0	-12	.	7	-8	.
